Assay [1] concerns the target T1, Melanocortin receptor 4 (Homo sapiens, UniProt P32245). Briefly: Percentage of cAMP accumulation of compound relative to alpha-MSH, at human MC4R. The class given is functional. A digest of the protocol: (§1)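 cAMP accumulation at human MC4R, measured relative to α-MSH. EC50 is the inflection point of the cAMP dose-response curve. Where no EC50 is given, the value is the accumulation at the highest concentration tested. %Max is the accumulation at 10 µM compound relative to α-MSH. Values are means of at least two separate experiments.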
For orientation: Changes in cAMP serve as a functional read-out for many G protein-coupled receptors.

Assay [2] concerns the target T1, Melanocortin receptor 4. Briefly: Concentration required to inhibit binding of [125I]-NDP-alpha-MSH from membranes prepared from CHO cells expressing human melanocortin subtype-4-receptor (MC4R). In kind it is cell membranes. A digest of the protocol:
(§2)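 Competition binding using membranes from CHO cells expressing human MC4R, with [125I]-NDP-α-MSH as radioligand. IC50 is the compound concentration that inhibits radioligand binding by 50%. Values are means of at least two separate experiments.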

Assay [3] concerns the target T1, Melanocortin receptor 4. Put plainly: Concentration required to inhibit binding of [125I]NDP-alpha-MSH from membranes prepared from CHO cells expressing human MC4R. The class given is cell membranes. Put shortly: as §2
Assay [4] deals with T1, Melanocortin receptor 4. Put plainly: Percentage of cAMP accumulation at 10 uM of compound relative to alpha-MSH, at human MC4R. The class given is functional. Put shortly:
as §1

For assay [5], the target named is T1, Melanocortin receptor 4. Briefly: Effective concentration for cAMP accumulation relative to alpha-MSH at human MC4R. In kind it is functional. Put shortly:
as §1

The target in assay [6] is Melanocortin receptor 5 (Homo sapiens, UniProt P33032). Briefly: Concentration required to inhibit binding of [125I]NDP-alpha-MSH from membranes prepared from CHO cells expressing human melanocortin subtype-5-receptor (MC5R). The class given is cell membranes.
Sequence of Melanocortin receptor 5 (P33032 whole entry): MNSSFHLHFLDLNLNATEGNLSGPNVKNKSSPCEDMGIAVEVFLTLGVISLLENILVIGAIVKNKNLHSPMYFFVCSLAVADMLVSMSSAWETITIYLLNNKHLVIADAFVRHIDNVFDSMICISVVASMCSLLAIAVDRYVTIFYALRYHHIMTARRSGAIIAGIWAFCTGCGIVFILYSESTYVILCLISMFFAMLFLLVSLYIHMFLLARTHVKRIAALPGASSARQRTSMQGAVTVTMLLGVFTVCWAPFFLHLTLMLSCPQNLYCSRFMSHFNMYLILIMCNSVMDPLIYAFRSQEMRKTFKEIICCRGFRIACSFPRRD
Assay [7] has as its target Melanocortin receptor 3 (Homo sapiens, UniProt P41968). Briefly: Concentration required to inhibit binding of [125I]NDP-alpha-MSH from membranes prepared from CHO cells expressing human melanocortin subtype-3-receptor (MC3R). In kind it is cell membranes.

Our source for the Max, IC50 and EC50 values is ChEMBL document CHEMBL1136492, “Design and syntheses of melanocortin subtype-4 receptor agonists: evolution of the pyridazinone archetype” (Bioorg Med Chem Lett, 2003).

SMILES strings stand for the structures.

T1 sequence (P32245 whole entry): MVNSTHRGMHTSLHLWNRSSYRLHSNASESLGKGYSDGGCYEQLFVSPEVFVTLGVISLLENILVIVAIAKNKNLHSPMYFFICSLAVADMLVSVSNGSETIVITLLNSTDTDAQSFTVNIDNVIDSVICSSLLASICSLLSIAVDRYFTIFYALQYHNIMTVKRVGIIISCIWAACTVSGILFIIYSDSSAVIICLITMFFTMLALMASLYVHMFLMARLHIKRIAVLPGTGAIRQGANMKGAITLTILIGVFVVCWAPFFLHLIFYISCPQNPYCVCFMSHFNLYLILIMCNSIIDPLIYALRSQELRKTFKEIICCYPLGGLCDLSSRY
Sequence of Melanocortin receptor 3 (P41968 whole entry): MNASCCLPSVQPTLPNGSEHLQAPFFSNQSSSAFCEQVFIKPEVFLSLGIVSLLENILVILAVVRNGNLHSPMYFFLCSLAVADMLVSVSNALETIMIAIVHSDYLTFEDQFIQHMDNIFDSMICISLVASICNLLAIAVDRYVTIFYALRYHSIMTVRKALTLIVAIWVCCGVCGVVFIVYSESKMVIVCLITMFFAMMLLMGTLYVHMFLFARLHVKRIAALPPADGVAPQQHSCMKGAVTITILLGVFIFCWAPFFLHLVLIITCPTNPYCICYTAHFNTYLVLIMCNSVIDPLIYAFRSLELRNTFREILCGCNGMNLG

For the compound `O=C(N[C@H](Cc1ccc(Cl)cc1)C(=O)N1CCC(Cn2cncn2)(C2CCCCC2)CC1)[C@H]1CCc2ccccc2N1`, in assay [1], the Max was found to be 97%. For the same compound, the IC50 – broadly, the midpoint of a concentration-inhibition curve – in assay [2] came out at 0.0012 µM.

Regarding `COc1ccc(-n2nc(Sc3ccc(Cl)cc3)cc(CCC(=O)NCCOc3ccccc3)c2=O)cc1`, the IC50 in assay [3] was found to be 5.6 µM. The Max in assay [4] was determined as 15%.

`COc1ccc(-n2nc(Sc3ccc(Cl)cc3)cc(CC[C@H](C)NC(=O)[C@H]3CNC[C@@H]3c3ccccc3)c2=O)cc1` returned a Max in assay [1] of 67%. This compound returned an IC50 in assay [2] of 0.975 µM. In addition, the EC50 – broadly, the concentration that produces a half-maximal response – in assay [5] was found to be 5.8 µM.

Compound `COc1ccc(-n2nc(Sc3ccc(Cl)cc3)cc(CCCNC(=O)[C@H]3CNCC[C@@H]3c3ccccc3)c2=O)cc1` had a Max in assay [1] of 20%. In assay [2], this compound returned a half-inhibitory concentration (IC50) of 1.97 µM. Besides, the response in assay [5] was half-maximal at 0.5 µM (EC50).

`COc1ccc(-n2nc(Sc3ccc(Cl)cc3)cc(CC[C@@H](C)NC(=O)[C@H]3CCNC[C@@H]3c3ccccc3)c2=O)cc1` came in with a Max in assay [4] of 85%. The compound further had an IC50 in assay [2] of 0.13 µM. The compound also showed an EC50 in assay [5] of 0.237 µM.

In assay [2], `COc1ccc(-n2nc(Sc3ccc(Cl)cc3)cc(CC[C@@H](C)NC(=O)[C@H]3CNC[C@@H]3c3ccccc3)c2=O)cc1` [listing 1 of 3 here] returned an IC50 of 0.38 µM. Further, in assay [5], the midpoint of the response, the EC50, lay at 0.25 µM.

As for `COc1ccc(-n2nc(Sc3ccc(Cl)cc3)cc(CC[C@@H](C)NC(=O)[C@H]3CNCC[C@H]3c3ccccc3)c2=O)cc1`, the Max in assay [4] was determined as 54%. In assay [2], this compound had an IC50 of 2.24 µM. The compound further registered a concentration giving a half-maximal response (EC50) in assay [5] of 4.05 µM.

For the compound `COc1ccc(-n2nc(Sc3ccc(Cl)cc3)cc(CC[C@H](C)NC(=O)[C@H]3CNCC[C@@H]3c3ccccc3)c2=O)cc1`, the Max in assay [4] amounted to 65%. This compound gave an IC50 in assay [2] of 1.2 µM. The EC50 in assay [5] was determined as 1.73 µM.

As for `COc1ccc(-n2nc(Sc3ccc(Cl)cc3)cc(CC[C@@H](C)NC(=O)[C@@H]3CNCC[C@@H]3c3ccccc3)c2=O)cc1`, the Max in assay [4] stood at 38%. The EC50 in assay [5] is > 5 µM.

In turn, `COc1ccc(-n2nc(Sc3ccc(Cl)cc3)cc(CC[C@@H](C)NC(=O)[C@H]3CNC[C@@H]3c3ccccc3)c2=O)cc1` [listing 2 of 3 here] displayed an IC50 in assay [2] of 0.19 µM. This compound came in with an EC50 in assay [5] of 0.405 µM.

In turn, `COc1ccc(-n2nc(Sc3ccc(Cl)cc3)cc(CCC(C)NC(=O)[C@H]3CNCC[C@@H]3c3ccccc3)c2=O)cc1` (stereo partly drawn) yielded a Max in assay [1] of 82%. This compound showed a 50% inhibitory concentration (IC50) in assay [2] of 0.041 µM. For the same compound, the response in assay [5] was half-maximal at 0.227 µM (EC50).

`COc1ccc(-n2nc(Sc3ccc(Cl)cc3)cc(CC(C)CNC(=O)[C@H]3CNCC[C@@H]3c3ccccc3)c2=O)cc1` (stereo partly drawn): the Max in assay [1] was found to be 35%. In assay [2], this compound showed an IC50 of 2.17 µM. Further, the EC50 in assay [5] is > 5 µM.

In assay [4], `COc1ccc(-n2nc(Sc3ccc(Cl)cc3)cc(CC[C@H](C)NC(=O)[C@H]3CNCC[C@H]3c3ccccc3)c2=O)cc1` gave a Max of 13%. In assay [2], this compound had an IC50 of 9.02 µM.

In assay [3], `COc1ccc(-n2nc(Sc3ccc(Cl)cc3)cc(CCC(=O)NC3CCCCNC3=O)c2=O)cc1` (stereo not drawn) displayed an IC50 of 0.00227 µM. In addition, the Max in assay [4] is 0%.

Take `COc1ccc(-n2nc(Sc3ccc(Cl)cc3)cc(CC[C@@H](C)NC(=O)[C@H]3CNCC[C@@H]3c3ccccc3)c2=O)cc1`: the results for the IC50 in assay [6], in assay [7] and in assay [2] were 1.41 µM, 2.17 µM and 0.033 µM, respectively. Further, in assay [4], the Max stood at 77%. In addition, in assay [5], the midpoint of the response, the EC50, lay at 0.177 µM.

For the compound `COc1ccc(-n2nc(Sc3ccc(Cl)cc3)cc(CC[C@H](C)NC(=O)[C@@H]3CNCC[C@H]3c3ccccc3)c2=O)cc1`, the Max in assay [4] was determined as 5%. The same compound displayed an IC50 in assay [2] of 2.99 µM.

In assay [1], `COc1ccc(-n2nc(Sc3ccc(Cl)cc3)cc(CCC(C)NC(=O)[C@H]3CCNC[C@@H]3c3ccccc3)c2=O)cc1` (stereo partly drawn) yielded a Max of 79%. For the same compound, the IC50 in assay [2] came out at 0.339 µM. Moreover, in assay [5], the EC50 worked out at 0.26 µM.

In the case of `COc1ccc(-n2nc(Sc3ccc(Cl)cc3)cc(CCCNC(=O)[C@H]3CCNC[C@@H]3c3ccccc3)c2=O)cc1`, the Max in assay [1] came out at 28%. For the same compound, in assay [2], the IC50 amounted to 2.75 µM. Besides, the EC50 in assay [5] was > 5 µM.

Take `COc1ccc(-n2nc(Sc3ccc(Cl)cc3)cc(CC[C@@H](C)NC(=O)[C@@H]3CNCC[C@H]3c3ccccc3)c2=O)cc1`: the Max in assay [4] came to 32%. In assay [2], this compound displayed an IC50 of 2.06 µM. Also, in assay [5], the EC50 is > 5 µM.

Turning to `COc1ccc(-n2nc(Sc3ccc(Cl)cc3)cc(CC[C@@H](C)NC(=O)[C@H]3CNC[C@@H]3c3ccccc3)c2=O)cc1` [listing 3 of 3 here], the Max is 97% in assay [1] and 103% in assay [4].

`COc1ccc(-n2nc(Sc3ccc(Cl)cc3)cc(CCCNC(=O)[C@H]3CNC[C@@H]3c3ccccc3)c2=O)cc1`: the Max in assay [1] is 22%. The same compound had an IC50 in assay [2] of 1.24 µM. Besides, the EC50 in assay [5] came out at 0.82 µM.

`COc1ccc(-n2nc(Sc3ccc(Cl)cc3)cc(CCC(=O)N[C@@H]3CCc4ccccc4NC3=O)c2=O)cc1` showed a Max in assay [1] of 34%. The compound also registered an IC50 in assay [2] of 0.144 µM. In assay [5], the EC50 came to 3.06 µM.

The compound `COc1ccc(-n2nc(Sc3ccc(Cl)cc3)cc(CC[C@H](C)NC(=O)[C@@H]3CNCC[C@@H]3c3ccccc3)c2=O)cc1` displayed a Max in assay [4] of 12%.

`COc1ccc(-n2nc(Sc3ccc(Cl)cc3)cc(C(C)CCNC(=O)[C@H]3CNCC[C@@H]3c3ccccc3)c2=O)cc1` (stereo partly drawn) registered a Max in assay [1] of 31%. Moreover, in assay [2], the concentration for half-maximal inhibition (IC50) came to 3.93 µM. Besides, in assay [5], the EC50 was > 5 µM.
